How the values were obtained:
[1] = 100% FBS supplemented with 50 mM HEPES, pH 7.4; conditions: fetal bovine, 37 °C, up to 24 h
[2] = Optical/chemical stability of fluorophores in 100% warm serum; assay type: in vitro ADME, bovine; conditions: 24 h
How it was run: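 Test fluorophores (10 mM DMSO stock, 100 μM working solution) were diluted into 100% FBS buffered with 50 mM HEPES, pH 7.4, and held at 37 °C. Optical stability was followed over time to 24 h by absorbance and fluorescence spectra, under 770 nm laser excitation at 10 mW.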

Stability = assay type: in vitro ADME, bovine; conditions: fluorophore conjugated with a small molecule ligand, 24 h
[3] = In vivo biodistribution and clearance in rodents after intravenous injection; design: species or system CD-1 mice and SD rats; conditions: rodent, 4 h post-injection
How it was run: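 Male CD-1 mice (≈25 g) and male Sprague-Dawley rats (≈250 g) were anaesthetised with ketamine 100 mg/kg plus xylazine 10 mg/kg i.p. They received test compound i.v. (mice 25 nmol, rats 100 nmol) and were imaged 4 h later on the FLARE NIR system (760 nm excitation, 11.0 mW/cm2; 810 ± 20 nm emission). Organ signal-to-background was calculated against surrounding muscle, with ≥3 animals per time point, mean ± s.d.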

| Molecule | fragment found [1] | not cleaved [1] | serum stability [2] [%] | stable form maintained in warm serum (Stability) [%] | renal excretion [3] [%] |
| --- | --- | --- | --- | --- | --- |
| Cyclo(Arg-Gly-Asp-D-Tyr-Lys) | hydrolyzed form of cRGD-ZW800-1A, 24 h | >98%, 24 h |  |  |  |
| CC1(C)C(/C=C/C2=C(c3ccc(CCC(=O)O)cc3)C(=C/C=C3/N(CCC[N+](C)(C)C)c4ccc(S(=O)(=O)O)cc4C3(C)C)/CCC2)=[N+](CCC[N+](C)(C)C)c2ccc(S(=O)(=O)O)cc21 [ZW800-1C] |  |  | > 99 | > 98 | > 80 |
